Data on 20 compounds can be found in PubChem BioAssay AID1556 (The Scripps Research Institute Molecular Screening Center, 2009).

About 1,300 (0.45%) of roughly 290,000 compounds were called active. The list comes from a sample in which actives are over-represented; it also holds similar structures and randomly drawn compounds. Values without a mark were called inactive.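 Rule for the calls: active = inhibition above the mean plus 3 SD of all compounds in the same screening run (cut at about 4.5% in these data); inactive = the rest.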

The subject of the assay is metallo-beta-lactamase IMP-1 (Pseudomonas aeruginosa). In words: inhibition of IMP-1 nitrocefin hydrolysis – biochemical, epi-absorbance readout, Pseudomonas aeruginosa enzyme, primary screen (AID 1556).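 Note: 0% = IMP-1 with DMSO and 100% = DMSO wells lacking enzyme.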 Conditions: purified IMP-1, nitrocefin hydrolysis, epi-absorbance fluorescence; at 5.6 µM; active compounds read high. In a few lines:
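System – purified recombinant IMP-1 beta-lactamase · Input – IMP-1 dispensed at 0.2 nM · Timing – 15 min preincubation plus 25 min reaction at 25 °C · Signal – Epi-absorbance fluorescence, 480 nm excitation, 530 nm emission · Measure – percent IMP-1 inhibition derived from blank-referenced optical density · Controls – Enzyme-plus-DMSO low control, enzyme-free DMSO high control · Replication – singlicate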
For orientation: inhibition means the change of the read-out against control, counted positive when it falls. As for `O=C(Nc1ccccc1)c1ccco1`, the inhibition was -3.16%.
Regarding `COc1ccc(NC(=O)CCC(=O)Nc2nnc(C3CCCCC3)s2)cc1`, the inhibition was -2.6%.
Regarding `Cc1ccc(-n2ncc3c2CC(C)(C)CC3NC(=O)CCc2cnn(C)c2)cc1` (centres undefined), the inhibition was -2.72%.
Turning to `CC(C)N(C(=O)Cn1cc(S(=O)(=O)CC(=O)N2CCOCC2)c2ccccc21)C(C)C`, the inhibition is 1.49%.
To `CCOC(=O)c1cnc(SCC(=O)Nc2cccc(OC)c2)nc1N` belongs -1.9%; to `O=C(NCCc1ccc(Cl)cc1)C1CC(=O)N(C2CCCCC2)C1` (centres undefined), -3.24%.
Turning to `CCN(c1ccccc1)S(=O)(=O)c1cc2c(cc1C)n(C)c(=O)c(=O)n2C`, the inhibition is -1.34%.
Take `COc1ccc2c(c1)c1nc3n(c(=O)c1n2CC(=O)Nc1ccccc1)CCS3`: the inhibition was -0.04%.
Consider `C=CCNC(=S)/N=c1/ccccn1Cc1ccccc1`, for which the inhibition is 16.2% (active).
As for `CN(C)c1nc(-c2cccnc2)nc(-c2ccc(Cl)cc2)c1C#N`, the inhibition was -2.58%.
In the case of `Cc1cccc(NC(=O)Cn2c(=O)n(Cc3ccccc3)c(=O)c3c(C)c(C)sc32)c1`, the inhibition was -3.05%.
For the compound `Cc1c(CN2CCC(n3nccc3NC(=O)CCc3ccccc3)CC2)cnn1C`, the inhibition was 40.5% (active).
As for `COc1ccc(/C=C2\SC(=S)N(CCC(=O)Nc3ccccn3)C2=O)cc1OC`, the inhibition is -4.91%.
Turning to `CCOC(=O)c1csc(NC(=O)Nc2cccc(OC)c2)n1`, the inhibition was 15.1% (active).
`COc1ccc(C(=O)O/N=C(\N)c2ccccn2)cc1[N+](=O)[O-]`: the inhibition was -0.21%.
In the case of `CNC(=S)NNC(=O)c1cccn(Cc2ccccc2)c1=O`, the inhibition is -3.24%.
In the case of `COc1ccc(C(=O)NNC(=O)c2cnccn2)cc1[N+](=O)[O-]`, the inhibition is 5.35% (active).
On to `CCN(CC(=O)Nc1ccc(S(=O)(=O)N2CCCC2)cc1)CC(=O)Nc1cccc(OC)c1`, for which the inhibition is 13% (active).
Consider `O=C(CN1CCOc2ccccc21)N1CCC(Cc2ccccc2)CC1`, for which the inhibition is -0.27%.
For `COc1ccc(NC(=O)CN2C(=O)COc3ccc(S(=O)(=O)N4CCOCC4)cc32)cc1`, the inhibition is -3.61%.
